# CHO-K1 Ca PAM – nonselective calcium activators in parental CHO-K1 cells, primary screen, counter-screen for M1 PAM project, cell-based, Fluo-8 calcium fluorescence, full deck, 1536-well. ATP EC20; 0% at ATP EC20, 100% at ATP max. activation, % at 3 µM. 0.02% of 360,000 active. AID 602247, 2012;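 active = activation above the run cutoff, the mean activation of all test compounds plus 3 SD, cut at about 40% in these data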;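 also: peak over basal fluorescence ratio in a 140 s read after ATP addition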
# CHO-K1 Ca ag – counter-screen for M1 agonists: effect in parental CHO-K1 cells. Fluo-8 calcium fluorescence; scaled to maximal ATP response, vehicle zero. activation, % at 3 µM. 0.48% of 360,000 active. AID 602248, 2012; in the data active = activation above about 15%;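 also: untransfected CHO-K1 host cells lacking M1 receptor as counterscreen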
# CHO parental Ca – ATP-evoked calcium signal inhibitors, parental CHO, primary screen, counter-screen for OX1R antagonist project, cell-based, fluorescence, Fluo-8 calcium dye | parental CHO-K1, ATP-induced calcium, Fluo-8 fluorescence | inhibition, % at 5.6 µM | 0.63% of 330,000 active | AID 463079, 2010;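 active = inhibition above that plate's mean sample inhibition plus 3 SD, cut at about 26% in these data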;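 also: 0% = ATP-challenged DMSO wells and 100% = DMSO wells without ATP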
#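 Test system: parental CHO cells; detection: calcium-sensitive Fluo-8 fluorescence; evaluation: percent inhibition of calcium signal; also added: ATP as calcium-mobilizing challenge; repeats: one well per compound; control set: ATP-challenged DMSO wells low, unchallenged DMSO wells high; compound: single nominal dose of 5.6 µM per compound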
# OX1R antag-1 – antagonists of human orexin 1 receptor (OX1R). 1.8% of 330,000 active. inhibition, % at 6.6 µM. OX1R-expressing cells, FRET antagonist read-out. AID 485270, 2010. Orexin/Hypocretin receptor type 1 (Homo sapiens), O43613; in the data active = inhibition mostly above about 38%, no sharp cut-off; inactive = mostly below about 40%;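 also: 0% = agonist challenge alone and 100% = reference antagonist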
# Target sequence (O43613 whole entry, looked up): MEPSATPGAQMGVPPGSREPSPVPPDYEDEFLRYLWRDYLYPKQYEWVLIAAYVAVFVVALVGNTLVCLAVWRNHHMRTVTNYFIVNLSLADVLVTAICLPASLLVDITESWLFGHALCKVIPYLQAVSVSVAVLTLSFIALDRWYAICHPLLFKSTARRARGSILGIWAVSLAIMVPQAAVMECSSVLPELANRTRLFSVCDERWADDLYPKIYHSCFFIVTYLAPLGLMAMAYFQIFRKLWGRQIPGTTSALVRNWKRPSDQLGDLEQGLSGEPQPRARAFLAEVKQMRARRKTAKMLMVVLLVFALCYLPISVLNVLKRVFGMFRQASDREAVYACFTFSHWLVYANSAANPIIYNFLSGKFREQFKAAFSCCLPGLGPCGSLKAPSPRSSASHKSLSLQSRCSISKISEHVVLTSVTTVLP
# OX1R antag-2 – OX1R (HCRTR1) antagonists, primary screen, fluorescence, CHO/OX1R cells, Fluo-8 calcium, orexin A. inhibition, % at 5 µM. Fluo-8 calcium fluorescence. 0.43% of 330,000 active;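 active = inhibition above its plate's threshold, mean inhibition of all tested compounds on the plate plus 3 SD, cut at about 37% in these data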;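 also: 0% = orexin A challenge wells and 100% = SB-334867-A antagonist wells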
# CHO-K1 Ca antag – M1 antagonist counterscreen hit in parental CHO-K1 cells; ATP-induced calcium, Fluo-8 fluorescence; inhibition, % at 3 µM; 0.6% of 360,000 active; AID 602250;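 active = inhibition above a per-plate cutoff, the plate's mean sample inhibition plus 3 SD, cut at about 24% in these data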;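 also: 0% = DMSO plus EC80 ATP and 100% = DMSO alone without ATP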
# Starred values were filed as active, the others as inactive; nt = no result shown. Only some compounds are listed: those with a hit (about 2.9% of all), similar ones and a draw of the others.
SMILES,CHO-K1 Ca PAM,CHO-K1 Ca ag,CHO parental Ca,OX1R antag-1,OX1R antag-2,CHO-K1 Ca antag
Cc1ccccc1N1CCN(C(=O)NCc2cccc(Cl)c2)CC1,19,3,-31,12,-24,-15
CC(=O)N(C)c1ccc(OCC(O)Cn2c(C)nc3ccccc32)cc1 (centres undefined),-8,3,-7,6,-4,-14
CC(C)CN1Cc2ccccc2Oc2cc(Br)ccc2S1(=O)=O,41*,5,-39,23,-38,-14
O=C(COC(=O)c1ccc2c(c1Cl)C(=O)c1ccccc1C2=O)NC1CCCCC1,1,3,-17,16,-37,2
O=S(=O)(c1ccccc1)N(CC(F)(F)F)c1ccc(C(O)(C(F)(F)F)C(F)(F)F)cc1,9,3,nt,nt,nt,6
CCOc1ccc(NC(=O)CSc2ccccc2N)cc1,0,-1,5,30,-14,-8
Cc1ccc(-c2noc(CN(C(=O)Cc3ccccc3)C(C)C)n2)cc1,6,0,-11,52*,-6,-9
NS(=O)(=O)c1ccc(NC(=O)CSc2nc(Nc3ccccc3)nc(N3CCOCC3)n2)cc1,-6,0,-5,17,11,1
COc1ccc(C2=NOC(C(=O)Nc3ccc4c(c3)OCO4)C2)cc1OC (centres undefined),0,0,-14,1,-11,-2
O=c1nc(-c2ccccc2)c(-c2ccccc2)n[nH]1,8,0,nt,nt,nt,-9
CCC(CC)=NNc1ccc([N+](=O)[O-])cc1[N+](=O)[O-],12,0,-5,39,-20,7
CS(=O)(=O)Nc1ccc(C2=NN(C(=O)c3ccco3)C(c3cccc(F)c3)C2)cc1 (centres undefined),23,16*,-26,13,-27,6
CCCCN1C(=O)C(CC(=O)NCCCCc2ccccc2)CC(C(=O)N2CCCCCC2)=C1C (centres undefined),-2,1,nt,nt,nt,-16
CCOc1ccc(-c2nc(CS(=O)(=O)CC(=O)NCc3ccc(F)cc3)c(C)o2)cc1,8,1,-18,-9,-29,-4
COc1cc(CNCCNC(=O)c2nonc2N)ccc1OCc1ccc(Cl)nc1,24,20*,-18,4,-17,-8
COC(=O)C1=C(C)NC(C)=C(C(=O)OC)C1c1ccco1,6,19*,-1,12,-8,-3
COC(=O)c1ccc(NC(=S)NCc2ccco2)cc1,-14,1,8,18,4,30*
Cc1c(CCOC(=O)c2ccc(N3CCOCC3)c([N+](=O)[O-])c2)sc[n+]1CC#N,16,2,-11,28,-20,-9
CC1(C(=O)O)CCCN(C(=O)c2cc3ccccc3s2)C1 (centres undefined),-11,0,nt,nt,nt,11
c1ccc2[nH]c3cc4ncnc4cc3nc2c1,10,2,4,70*,11,8
Cc1ccc(CNC(=O)CCCC(=O)c2ccccc2)cc1,0,0,-22,18,-27,-7
O=C(NCCc1ccco1)C(=O)NCC1CCCN1S(=O)(=O)c1ccccc1 (centres undefined),-4,4,-28,30,22,5
O=C(NCC(c1ccco1)N1CCCCC1)c1ccc([N+](=O)[O-])s1 (centres undefined),6,1,-22,56*,-36,-3
COc1ccc(NC(=O)c2c(F)cccc2Cl)cc1S(=O)(=O)N1CCOCC1,14,1,-10,6,-14,-9
O=[N+]([O-])c1cc(-c2ncccn2)c([N+](=O)[O-])s1,18,-1,17,64*,20,4
SMILES,CHO-K1 Ca PAM,CHO-K1 Ca ag,CHO parental Ca,OX1R antag-1,OX1R antag-2,CHO-K1 Ca antag
Cc1ccc(-n2ccnc(SCC(=O)NC3CCCCC3)c2=O)cc1F,16,1,-4,10,-1,-2
COc1cc(C(=O)ON=C2C=C(C)C(=O)C(C)=C2)cc(OC)c1OC,21,1,-4,75*,-15,-11
Cc1ccc(OCC(=O)N2N=C(C(F)(F)F)CC2(O)C(C)(C)C)cc1C (centres undefined),21,2,80*,29,30,4
CCOC(=O)COn1c(SCC(=O)OCC)nc2ccccc2c1=O,-9,1,-8,6,-25,26*
CCOc1ccc(-c2nc(-c3cccs3)c(CC(=O)O)s2)cc1OC,4,0,-4,38*,-7,-6
CCCCC1(C)NC(=S)N2N1C(=S)NC2(C)CCCC (centres undefined),20,1,9,5,-3,-9
Cc1nn(C(C)(C)C)c(OC(=O)c2ccc(Br)o2)c1Sc1ccccc1,25,13,-24,38*,-19,-12
CC[C@]12C(=O)N(C)C[C@H]([C@@H]3C(=O)N(C)C(=O)[C@@H]31)N2C(=O)c1ccc(C)cc1,10,1,nt,nt,nt,-12
Brc1cccc(-c2n[nH]c(-c3ccccc3)n2)c1,-9,1,97*,71*,63*,13
Cc1cc2oc(=O)cc(CN(C)Cc3ccccc3)c2cc1C(C)C,-7,-1,31*,0,12,-11
Oc1[nH]c(=S)sc1C=C1N=c2ccccc2=N1,16,1,4,20,4,-4
Cc1c(/C=C/C(=O)c2ccccc2)cnn1C,8,16*,-2,41*,1,-1
O=C(CSc1nnc(-c2cccnc2)o1)Nc1cccc(F)c1,-7,0,-24,11,-7,2
N#Cc1cc([N+](=O)[O-])ccc1N1CCN(c2ccccc2O)CC1,-8,13,32*,23,-12,-9
CC(=O)c1cnc2c(-c3ccc(Cl)cc3)cnn2c1C,-8,-1,4,30,4,30*
CCCNC(=O)c1ccc(COc2ccc(CCC)cc2OC)o1,-16,1,-24,-9,-4,-13
O=C(Nc1cc([N+](=O)[O-])ccc1C(=O)NCCN1CCOCC1)c1ccccc1,-11,0,-10,75*,-6,3
O=C(NCC1CCCO1)c1ccc([N+](=O)[O-])s1 (centres undefined),15,1,5,70*,-9,-18
Cc1ccc(C)c(NC(=O)CN(C)C(=O)c2ccc(S(=O)(=O)N3CCCCCC3)cc2)c1,13,1,-29,3,-12,-14

# Source: PubChem (The Scripps Research Institute Molecular Screening Center)
